# The list is a sample of the results.
# Apaf1 activ: human Apaf-1 activation; O14727; Apaf-1 apoptosome caspase-3 activation, DEVD-Rh110 fluorescence; hits give low values; activity change, negative = activation, % at 20 µM; 0.31% of 330,000 active; AID 489031;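 active = activity change at or below -40% at 20 µM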
#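 Material: reconstituted apoptosome of Apaf-1, cytochrome c, caspase-9, procaspase-3; times: 30 min preincubation, 50 min reaction, room temperature; measured by: fluorescence, 540 nm emission, 480 nm excitation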
# Rh110 act interf: counter-screen for Apaf-1 activators: fluorescence interference; fluorescence interference (activity change), % at 20 µM, hits read low; shares compounds with Apaf1 activ; Rh110 fluorescence interference, quenched caspase reaction, Ex480/Em540; AID 504616; 980 tested, under 10 active;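 active = mean activity change at or below -40% when tested at 20 µM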
# Apaf-1 act conf: confirmation of human Apaf-1 activators. shares compounds with Apaf1 activ. AID 504617. 5% of 980 active. reconstituted apoptosome caspase-3 activity, DEVD-Rh110 fluorescence; hits give low values. activity change, negative = activation, % at 20 µM;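 active = mean activity change at or below -40%, meaning activation of 40% or more, at 20 µM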
# * = called active by the depositor; . = no result shown.
SMILES,Apaf1 activ,Rh110 act interf,Apaf-1 act conf
Cc1cc2cc(C(c3nnnn3Cc3ccco3)N3CCc4ccccc4C3)c(=O)[nH]c2cc1C (stereo not drawn),41,.,.
COc1ccc(CN(C)C(=O)c2ccc(OCC(=O)Nc3cccc(C(F)(F)F)c3)c(OC)c2)c(OC)c1,45,.,.
O=C1O/C(=C\C(=O)N2CCOCC2)c2ccccc21,-141*,2,0
CC1(C)CC(=O)C(C=Nc2ccc(O)c(N=CC3=C(O)CC(C)(C)CC3=O)c2)=C(O)C1,47,.,.
CC1OC(Nc2cccc3ccccc23)C(O)C(O)C1O (stereo not drawn),96,.,.
CCCOc1cc2c(C#N)c(N3CCCC3)nc(N)c2c(N)n1,98,.,.
COc1ccccc1NC(=S)Nc1cccc2cnccc12,97,.,.
O=C(Nc1cccc(-n2cnnn2)c1)c1ccc(C(F)(F)F)cc1,-67*,4,0

# Screening data (PubChem BioAssay)
